Columns and labels:
Plasmodium falciparum [1] = assay: Antiplasmodial activity against chloroquine resistant Plasmodium falciparum Dd2-Dd2 mutant replaced with recombinant Dd2 sequence at endogenous pfcrt Dd2 locus infected in human RBC assessed as parasite growth inhibition incubated for 72 hrs by SYBR Green dye based fluorescence assay; format: functional, organism-based; details: Erythrocyte
Procedure, shortened: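 Gene-edited Dd2 lines with the endogenous pfcrt locus replaced by zinc-finger nuclease editing. Concentration-response curves run with technical duplicates at each concentration; values are the average of two biological replicates, with std dev given where more replicates were collected.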

Plasmodium falciparum [2] = assay: Antiplasmodial activity against lab-derived ELQ300 resistant Plasmodium falciparum Dd2-PfCytB mutant infected in human RBC assessed as parasite growth inhibition incubated for 72 hrs by SYBR Green dye based fluorescence assay; format: functional, organism-based; details: Erythrocyte
[3] = Inhibition of hemozoin formation in sorbitol-synchronized early ring stage plasmodium falciparum NF54 trophozoites assessed as fold increase in free heme-Fe level at 3 times EC50 incubated for 32 hrs by flow cytometry analysis; format: functional
Procedure, shortened: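 Trophozoites were saponin-released (0.05%), PBS-washed, counted by flow cytometry, then hypotonically lysed and sonicated. Heme was fractionated with HEPES, SDS, pyridine and NaOH and read as Fe(III)heme–pyridine absorbance against a heme standard curve (fg/cell). Three biological replicates; Student's t-test.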

Plasmodium falciparum [4] = assay: (§1) Antiplasmodial activity against Rac-N-(Pyridin-3-yl(1-(o-tolyl)-1H-tetrazol-5-yl)methyl)-N-(3-(trifluoromethyl)benzyl)Cyclopropanamine resistant Plasmodium falciparum 3D7 clone F1-B6 ring-stage parasite assessed as parasite growth inhibition incubated for 72 hrs by SYBR Green and MitoTracker Deep Red FM dye based flow cytometry; format: functional, organism-based
Procedure, shortened: (§2)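 Clonal 3D7-A10 lines recovered after single-step selection; ring stages at 0.2% parasitemia, 1% hematocrit in RPMI-1640 with 0.5% Albumax. 72 h exposure to a 10-point 2-fold dilution series in duplicate with DMSO controls, final DMSO <0.5%. Survival read by flow cytometry, SYBR Green as nuclear stain and MitoTracker Deep Red FM as vital dye. EC₅₀ and EC₉₀ reported with fold shift relative to parental 3D7-A10.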

Plasmodium falciparum [5] = assay: as §1, with “F1-C1” for “F1-B6”; format: functional, organism-based; procedure, shortened: as §2
Plasmodium falciparum [6] = assay: as §1, with “F1-E4” for “F1-B6”; format: functional, organism-based; procedure, shortened: as §2
Plasmodium falciparum [7] = assay: as §1, with “F2-A10” for “F1-B6”; format: functional, organism-based; procedure, shortened: as §2

Which EC50 (Plasmodium falciparum [1]) does the source give for `Cc1ccccc1-n1nnnc1C(c1cccnc1)N(Cc1cccc(C(F)(F)F)c1)C1CC1` (racemic) here?
Its EC50 is 450 nM.

What about the EC50 (Plasmodium falciparum [2]) of the same compound?
Its EC50 is 850 nM.

What about the “fold change (FC)” value [3] of the same compound?
Its value is 6.

And the EC50 (Plasmodium falciparum [4]; 3D7 clone F1-B6, 72 h)?
Its EC50 is 550 nM.

What about the EC90 (Plasmodium falciparum [4]; 3D7 clone F1-B6, time 72 hrs) of the same compound?
The EC90 was 1100 nM.

And the EC50 (Plasmodium falciparum [5]; 3D7 clone F1-C1, 72 h)?
Its EC50 is 540 nM.

What about the EC90 (Plasmodium falciparum [5]; 3D7 clone F1-C1, time 72 hrs) of the same compound?
Its EC90 is 1000 nM.

What about the EC50 (Plasmodium falciparum [6]; 3D7 clone F1-E4, 72 h) of the same compound?
Its EC50 is 740 nM.

What about the EC90 (Plasmodium falciparum [6]; 3D7 clone F1-E4, time 72 hrs) of the same compound?
The EC90 was 1500 nM.

And the EC50 (Plasmodium falciparum [7]; 3D7 clone F2-A10, 72 h)?
The EC50 was 830 nM.

What about the EC90 (Plasmodium falciparum [7]; 3D7 clone F2-A10, time 72 hrs) of the same compound?
The EC90 was 1500 nM.

From ChEMBL document CHEMBL5149972, “Novel Antimalarial Tetrazoles and Amides Active against the Hemoglobin Degradation Pathway in Plasmodium falciparum” (J Med Chem, 2021)
